Columns and labels:
[1] = Cytotoxicity against drug-resistant human KB31 cells after 72 hrs by MTS reduction assay; format: functional, cell-based; conditions: KB 3-1, 72 h, in the assay text read “drug-sensitive” for “drug-resistant”
How it was run: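 KB-3-1 cells grown as monolayers in DMEM with 10% FBS at 37 °C and 5% CO2, harvested by trypsin at 70-80% confluence and seeded at 4 × 10^3/well for 24 h. Dilutions of DMSO stock in medium were added (DMSO ≤0.25% final, also in controls), six wells per concentration, for 72 h. Viable cells were read by MTS/PMS, 50 min, A492. IC50 came from three passages.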

[2] = Cytotoxicity against multidrug-resistant human KBV1 cells after 72 hrs by MTS reduction assay; format: functional, cell-based; conditions: KB-V1, 72 h
How it was run: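 KB-V1 multidrug-resistant line (P-170 glycoprotein) kept without vinblastine, using passages 5-15, in DMEM/10% FBS at 37 °C and 5% CO2. Cells were trypsinized at 60-70% confluence and seeded at 7 × 10^3/well for 24 h. Compound was added in medium (DMSO ≤0.25%), six replicates per concentration, for 72 h. Read-out was MTS/PMS, 50 min, A492. IC50 came from three separate passages.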

[3] = Resistance index, ratio of IC50 for human KBV1 cells to IC50 for human KB31 cells; format: functional
How it was run: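 Ratio of the IC50 in KB-V1 cells to the IC50 in parental KB-3-1 cells, each from a 72-h MTS/PMS proliferation assay (A492) run in parallel under the same dosing conditions (DMSO ≤0.25%, six replicates per concentration, three separate determinations).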

SMILES | IC50 [1] [nM] | IC50 [2] [nM] | Ratio [3]
COc1ccc2c3c(c4cc(OC)c(OC)cc4c2c1)[C@@H](O)[C@H]1CCC[N+]1([O-])C3 (stereo not given in full) | 100 | 160 | –
COc1ccc(C2=C(c3ccc(OC)c(OC)c3)C[C@H]3CCC[N+]3([O-])C2)cc1 (stereo not given in full) | 2550 | 3300 | –
COc1ccc2c3c(c4cc(OC)c(OC)cc4c2c1)C[C@H]1CCC[N+]1([O-])C3 (stereo not given in full) | 110 | 160 | –
COC(=O)c1ccccc1-c1c2ccc(=N)cc-2oc2cc(N)ccc12.Cl [RHODAMINE123] | 1400 | > 500000 | 500
CC[C@]1(O)C[C@@H]2CN(CCc3c([nH]c4ccccc34)[C@@](C(=O)OC)(c3cc4c(cc3OC)N(C)[C@H]3[C@@](O)(C(=O)OC)[C@H](OC(C)=O)[C@]5(CC)C=CCN6CC[C@]43[C@@H]65)C2)C1 [VINBLASTINE] | – | – | 210

— ChEMBL document CHEMBL1142555, “Cytotoxic activity of some phenanthroindolizidine N-oxide alkaloids from Cynanchum vincetoxicum” (J Nat Prod, 2000)
